Results on 24 molecules are retold here after ChEMBL document CHEMBL1129569, “Synthesis and anticonvulsant activities of N-Benzyl-2-acetamidopropionamide derivatives” (J Med Chem, 1996).

Usually ED50 stands for the midpoint of the dose-response relation. Broadly, the TD50 is the dose at which the toxic effect under study appears in half of the subjects.

Where “and” joins values, the source holds several entries; their conditions need not be identical. Equal values may be shown once.

Data set [1] concerns Mus musculus. The experiment in a line: Effective dose against maximal electroshock seizure in mice after intraperitoneal administration. Type of data set: functional. The gist of the method: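 Mice, ip; compounds suspended in 0.5% (w/v) methylcellulose in water, 0.01 mL/g body weight. Butacaine-containing saline electrolyte was dropped on the eyes, then corneal electrodes delivered 60-cycle AC, 50 mA, 0.2 s. The endpoint was abolition of hindlimb tonic extension.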
(In the maximal electroshock model the usual endpoint is tonic extension of the hind limbs.)

Data set [2] in a line: (§1) Neurotoxic toxicity was evaluated by rotarod test after intraperitoneal administration. Conditions: mouse, in vivo, ip. Type of data set: organism-based. Put shortly: (§2)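 Mice, ip, in 0.5% methylcellulose suspension. Impairment was defined as failure to stay balanced for 1 min on a 1 in. knurled rod turning at 6 rpm, in each of three successive trials.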
On the technique in general: The rotarod test checks motor coordination on a turning rod.

The nature of data set [3]: Protective index between TD50/MES ED50 when administered intraperitoneally to mouse. Conditions: in vivo, ip, read-out: PI. The class given is ADME, organism-based.
Data set [4] is described as follows: Neurotoxic toxicity in mice was evaluated by rotarod test after intraperitoneal administration. The class given is organism-based. As to conditions: mouse, in vivo, ip. Put shortly:
as §2

The nature of data set [5]: Protective index between TD50/MES ED50 when administered intraperitoneally to mice. Type of data set: ADME, organism-based. As to conditions: mouse, in vivo, ip; read-out: PI.
The next data set has as its system Rattus norvegicus. Briefly: Effective dose against maximal electroshock seizure in rat after oral administration. Type of data set: functional. The gist of the method: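 Male Sprague Dawley rats dosed orally with a suspension in 0.5% (w/v) methylcellulose in water. After anaesthetic electrolyte eye drops, corneal 60-cycle AC was applied at 150 mA for 0.2 s. Protection meant abolition of hindlimb tonic extensor.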

The nature of data set [6]: Neurotoxic toxicity against Rat was evaluated by rotarod test afte oral administration. The class given is organism-based. As to conditions: in vivo.
Data set [7] can be described thus: Protective index between TD50/MES ED50 when administered orally to rat. Type of data set: ADME, organism-based. Conditions: in vivo, po, read-out: PI. The gist of the method:
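Rats, oral. PI = TD50 (ataxia, gait and placing-response assessment) / MES ED50 (150 mA, 0.2 s corneal shock), with both taken at the time of peak effect.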

The nature of data set [8]: Neurotoxic toxicity was evaluated by rotarod test after intraperitoneal administration determined from horizontal screen test. Conditions: mouse, in vivo, ip. Type of data set: organism-based.
Data set [9] has as its system Mus musculus. The description is as §1. The class given is organism-based. As to conditions: in vivo, ip. The gist of the method:
as §2

Data set [10] in a line: Neurotoxic toxicity against Rat was evaluated by rotarod test afte oral administration <250. The class given is organism-based. As to conditions: in vivo.
Where [11] appears, read: Mus musculus, ip, read-out: ED50.

With `CCNCC(NC(C)=O)C(=O)NCc1ccccc1` (centres undefined), the ED50 in the data set on Mus musculus [1] (setting [11]) was over 100 mg/kg. This molecule also displayed a TD50 in data set [2] of 100 mg/kg.
As for `CC(=O)N[C@H](CO)C(=O)NCc1ccccc1`, in the data set with Mus musculus [1] (setting [11]), the ED50 is 53 mg/kg. In [3], the selectivity ratio was over 9.4. For the same molecule, the TD50 in [4] is over 500 mg/kg.
As for `CC(=O)NC(NO)C(=O)NCc1ccccc1` (centres undefined), in the data set on Mus musculus [1] (setting [11]), the ED50 is 100 mg/kg.
With `COC[C@@H](NC(C)=O)C(=O)NCc1cccc(F)c1`, the ED50 in the data set with Mus musculus [1] (setting [11]) and in the data set on Rattus norvegicus was 6.9 mg/kg each time. Further, the figures for the selectivity ratio in data set [5] and in data set [7] were 6.7 and over 58, respectively. The TD50 in [2] is 46 mg/kg; in data set [6], over 400 mg/kg.
The molecule `CC(=O)NC(CI)C(=O)NCc1ccccc1` (centres undefined) yielded a TD50 in data set [2] of 300 mg/kg.
Turning to `CON(C)C(NC(C)=O)C(=O)NCc1ccccc1` (centres undefined), the ED50 with Mus musculus [1] (setting [11]) was 6.7 mg/kg. In addition, the selectivity ratio in [5] came out at 7.6. The molecule further registered a TD50 in data set [8] of 51 mg/kg.
Regarding `CC(=O)NC(C)C(=O)NCc1ccccc1` (centres undefined), the selectivity ratio in data set [5] is 5.9; in data set [7], over 21. This molecule also displayed a 50% effective dose (ED50) with Rattus norvegicus of 48 mg/kg.
Turning to `CNCC(NC(C)=O)C(=O)NCc1ccccc1` (centres undefined), the ED50 in the data set on Mus musculus [1] is <300 mg/kg and >100 mg/kg. Also, the TD50 in the data set on Mus musculus [9] was < 300 mg/kg and > 100 mg/kg.
With `CC(=O)NC(CN)C(=O)NCc1ccccc1` (centres undefined), the ED50 in the data set with Mus musculus [1] (setting [11]) was over 100 mg/kg. The TD50 in data set [2] was over 100 mg/kg.
As for `CCOCC(NC(C)=O)C(=O)NCc1ccccc1` (centres undefined), the selectivity ratio in [3] was 4.6; in [7], over 26. Moreover, the TD50 in data set [2] is 78 mg/kg. Further, the 50% effect level with Rattus norvegicus (ED50) was put at a dose of 19 mg/kg.
Take `CC(=O)NC(CBr)C(=O)NCc1ccccc1` (centres undefined): in the data set on Mus musculus [9], the TD50 was > 100 mg/kg and < 300 mg/kg.
For `CC(=O)NC(CO)C(=O)NCc1ccccc1` (centres undefined), the ED50 in the data set on Mus musculus [1] is >100 mg/kg and <300 mg/kg. In addition, in data set [8], the TD50 is under 300 mg/kg.
Turning to `CC(=O)NC(CN1CCOCC1)C(=O)NCc1ccccc1` (centres undefined), the ED50 in the data set on Mus musculus [1] was <300 mg/kg and >100 mg/kg. In data set [2], this molecule displayed a TD50 of over 300 mg/kg.
In the case of `CC(=O)NC(CCl)C(=O)NCc1ccccc1` (centres undefined), the ED50 in the data set on Mus musculus [1] (setting [11]) amounted to 100 mg/kg. Moreover, in the data set on Mus musculus [9], the TD50 is < 300 mg/kg and > 100 mg/kg.
For `COC[C@H](NC(C)=O)C(=O)NCc1ccccc1`, the ED50 is >100 mg/kg and <300 mg/kg in the data set with Mus musculus [1]; over 30 mg/kg with Rattus norvegicus. Besides, the TD50 is over 300 mg/kg in data set [4] and over 30 mg/kg in data set [6].
Consider `CONC(NC(C)=O)C(=O)NCc1ccccc1` (centres undefined), for which the ED50 with Mus musculus [1] (setting [11]) stood at 6.2 mg/kg. Moreover, the selectivity ratio in data set [5] came out at 7.4.
As for `CC(=O)NC(CN(C)C)C(=O)NCc1ccccc1` (centres undefined), the TD50 in [2] was over 300 mg/kg.
For `CSCC(NC(C)=O)C(=O)NCc1ccccc1` (centres undefined), in the data set on Mus musculus [9], the TD50 is < 300 mg/kg and > 100 mg/kg.
For the molecule `COC[C@@H](NC(C)=O)C(=O)NCc1ccc(F)cc1`, the ED50 in the data set with Mus musculus [1] (setting [11]) was 4.2 mg/kg; in the data set on Rattus norvegicus, 2.6 mg/kg. In [5], the selectivity ratio stood at 6.7. Also, the TD50 in data set [6] was under 250 mg/kg; in [10], over 125 mg/kg.
Regarding `CC(=O)N[C@@H](C)C(=O)NCc1ccccc1`, the selectivity ratio in [5] was 1.5.
In the case of `CC(=O)N[C@H](C)C(=O)NCc1ccccc1`, the ED50 with Mus musculus [1] (setting [11]) amounted to 55 mg/kg; in the data set with Rattus norvegicus, 28 mg/kg. Moreover, the selectivity ratio in data set [5] is 3.9; in data set [7] it was over 36.
On to `COC[C@@H](NC(C)=O)C(=O)NCc1ccccc1` [LACOSAMIDE], for which the TD50 in data set [6] was over 500 mg/kg.
As to `O=C1NC(=O)C(c2ccccc2)(c2ccccc2)N1` [PHENYTOIN], the figures for the ED50 in the data set on Mus musculus [1] (setting [11]) and with Rattus norvegicus were 6.5 mg/kg and 23 mg/kg, respectively. Also, the selectivity ratio in [3] was 6.6; in data set [7], over 22.
As to `CCCC(CCC)C(=O)O` [VALPROIC ACID], the ED50 with Mus musculus [1] (setting [11]) stood at 290 mg/kg; with Rattus norvegicus, 400 mg/kg.
